Experimental data published in ChEMBL document CHEMBL1128448, “Synthesis and antifungal activity of new azole derivatives containing an N-acylmorpholine ring” (1995).
In brackets after ≈: the same amount, converted by molar mass.

Key:
Rattus norvegicus [1] = experiment: In vivo evaluation of antifungal activity in against vaginal candidosis in rat at dose 0.25 mg/kg on 10th day; type: functional
Outline: (§1)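 Groups of 10 female Wistar rats given estradiol 25 mg/kg sc on day -5, infected intravaginally with C. albicans by sterile swab on day 0; infection confirmed on day 3 by swab culture (TSB, then Sabouraud agar). Oral dosing once daily on days 3, 4, 5; vehicle controls. Vaginal swabs cultured on days 10 and 15; read-out % cured (culture-negative).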

Mus sp. [2] = experiment: In vivo evaluation of % survival rate after peroral administration on 7th day at dose 1 mg/kg; type: functional; details: route oral, 1 mg/kg
Candida parapsilosis = experiment: In vitro evaluation of minimum inhibitory concentration against Candida parapsilosis 61; type: functional
Outline: (§2)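 Stocks are 800 μg/mL in 50% ethanol. Each plate gets 10 μL of inoculum at 10^5 cfu/mL. Incubation at 25 °C, 48 h for yeasts and 120 h for dermatophytes and molds. Organisms are ATCC strains or clinical isolates.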

Candida tropicalis = experiment: In vitro evaluation of minimum inhibitory concentration against Candida tropicalis 2.11; type: functional; details: Candida tropicalis; read-out: MIC; outline: as §2
Aspergillus flavus = experiment: In vitro evaluation of minimum inhibitory concentration against Aspergillus flavus 19; type: functional; details: Aspergillus flavus; read-out: MIC; outline: as §2
Trichophyton benhamiae = experiment: In vitro evaluation of minimum inhibitory concentration against Trichophyton mentagrophytes 23; type: functional, Arthroderma benhamiae; outline: as §2
Rattus norvegicus [3] = experiment: In vivo evaluation of antifungal activity against vaginal candidosis in rat at dose 0.1 mg/kg on 10th day; type: functional
Outline: (§3)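 Groups of 10 female Wistar rats given estradiol 25 mg/kg sc on day -5, then vaginally inoculated with C. albicans on day 0. Infection is confirmed by culture of day-3 swabs. Compound is dosed orally once daily on days 3–5; controls get vehicle. Cure is scored by culture of vaginal swabs taken on days 10 and 15.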

Mus sp. [4] = experiment: In vivo evaluation of % survival rate after peroral administration on 3rd day at dose 1 mg/kg; type: functional; details: Mus sp., po
Mus sp. [5] = experiment: In vivo evaluation of % survival rate after peroral administration on 5th day at dose 1 mg/kg; type: functional; details: route oral, 1 mg/kg
Mus sp. [6] = experiment: In vivo evaluation of % survival rate after peroral administration on 3rd day at dose 0.5 mg/kg; type: functional; details: route oral
Rattus norvegicus [7] = experiment: In vivo evaluation of antifungal activity in against vaginal candidosis in rat at dose 0.25 mg/kg on 15th day; type: functional; outline: as §1
Aspergillus niger = experiment: In vitro evaluation of minimum inhibitory concentration against Aspergillus niger 18; type: functional; details: Aspergillus niger; read-out: MIC; outline: as §2
Aspergillus fumigatus = experiment: In vitro evaluation of minimum inhibitory concentration against Aspergillus fumigatus 33; type: functional; outline: as §2
Mus sp. [8] = experiment: In vivo evaluation of % survival rate after peroral administration on 5th day at dose 0.5 mg/kg; type: functional; details: route oral
Rattus norvegicus [9] = experiment: In vivo evaluation of antifungal activity against vaginal candidosis in rat at dose 0.1 mg/kg on 15th day; type: functional; outline: as §3
Pichia kudriavzevii = experiment: In vitro evaluation of minimum inhibitory concentration against Candida krusei 70; type: functional; details: Pichia kudriavzevii; read-out: MIC; outline: as §2
Microsporum canis = experiment: In vitro evaluation of minimum inhibitory concentration against Microsporum canis 47; type: functional; outline: as §2
Kluyveromyces marxianus = experiment: In vivo Evaluation of minimum inhibitory concentration against Candida pseudotropicalis 13; type: functional; outline: as §2
Rhodotorula mucilaginosa = experiment: In vitro evaluation of minimum inhibitory concentration against Rhodotorula rubra 16; type: functional; outline: as §2
Nannizzia gypsea = experiment: In vitro evaluation of minimum inhibitory concentration against Microsporum gypseum 22; type: functional; outline: as §2
Mus musculus = experiment: In vivo evaluation of % survival rate after peroral administration on 7th day at dose 0.5 mg/kg; type: functional; details: route oral, 0.5 mg/kg
Mus sp. [10] = experiment: In vivo evaluation of % survival rate after peroral administration on 9th day at dose 0.5 mg/kg; type: functional; details: route oral, 0.5 mg/kg
Mus sp. [11] = experiment: In vivo evaluation of % survival rate after peroral administration on 9th day at dose 1 mg/kg; type: functional; details: route oral, 1 mg/kg
Trichophyton rubrum = experiment: In vitro evaluation of minimum inhibitory concentration against Trichophyton rubrum 90; type: functional; outline: as §2
Nakaseomyces glabratus = experiment: In vitro evaluation of minimum inhibitory concentration against Torulopsis glabrata 78; type: functional; outline: as §2

For `C[C@H]1N(C(=O)c2ccc(C(F)(F)F)cc2)CCO[C@@]1(Cn1cncn1)c1ccc(F)cc1F` (stereo in doubt), the Cure rate (Rattus norvegicus [1]) was 40%, the Survival (Mus sp. [2]) was 100% and the MIC (Candida parapsilosis) was 2.5 µg/mL (≈ 5.36 µM). For the same compound, the MIC (Candida tropicalis) was over 80 µg/mL, the MIC (Aspergillus flavus) was over 80 µg/mL and the MIC (Trichophyton benhamiae) was 10 µg/mL (≈ 21.4 µM). It also gave a Cure rate (Rattus norvegicus [3]) of 10%, a survival at 1 mg/kg (Mus sp. [4]) of 100% and a Survival (Mus sp. [5]) of 100%. It also gave a survival at 0.5 mg/kg (Mus sp. [6]) of 100%, a Cure rate (Rattus norvegicus [7]) of 60% and an MIC (Aspergillus niger) of 40 µg/mL (≈ 85.8 µM). The MIC (Aspergillus fumigatus) was 10 µg/mL (≈ 21.4 µM), the survival at 0.5 mg/kg (Mus sp. [8]) was 100% and the Cure rate (Rattus norvegicus [9]) was 20%. The MIC (Pichia kudriavzevii) was 80 µg/mL (≈ 172 µM), the MIC (Microsporum canis) was 10 µg/mL (≈ 21.4 µM) and the MIC (Kluyveromyces marxianus) was 40 µg/mL (≈ 85.8 µM). The MIC (Rhodotorula mucilaginosa) was over 80 µg/mL, the MIC (Nannizzia gypsea) was 20 µg/mL (≈ 42.9 µM) and the Survival (Mus musculus) was 100%. For the same compound, the Survival (Mus sp. [10]) was 100%, the Survival (Mus sp. [11]) was 100% and the MIC (Trichophyton rubrum) was 10 µg/mL (≈ 21.4 µM). For the same compound, the MIC (Nakaseomyces glabratus) was 40 µg/mL (≈ 85.8 µM).
